Assay results: ChEMBL document CHEMBL1629560, “Gain-of-function mutations in the transcription factor MRR1 are responsible for overexpression of the MDR1 efflux pump in fluconazole-resistant Candida dubliniensis strains” (2008)
In brackets after ≈: the same amount, converted by molar mass.

How the values were obtained:
Candida albicans [1] = assay: Antimicrobial activity against wild-type Candida albicans SC5314 by microdilution method; type: functional
Summary of the method: (§1)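 Broth microdilution was run in HR medium with NaHCO3 and 0.2 M phosphate buffer (pH 7.2), using serial twofold dilutions. Starting assay concentrations were fluconazole 200 μg/ml, cerulenin 50 μg/ml and brefeldin A 200 μg/ml. Fluconazole stock was prepared in water; cerulenin and brefeldin A stocks were in DMSO. Strains were kept at −80°C and subcultured on YPD at 30°C.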

Candida albicans [2] = assay: Antimicrobial activity against Candida albicans harboring MRR1 CD57A mutant gene by microdilution method
Candida dubliniensis [3] = assay: Antimicrobial activity against Candida dubliniensis harboring MRR1 CD57B mutant gene by microdilution method; type: functional
Summary of the method: (§2)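 MRR1 alleles were expressed from the ADH1 promoter as single-copy integrations in C. albicans SC5314 mrr1Δ mutants, selected with nourseothricin. Broth microdilution was run in HR medium with NaHCO3 and 0.2 M phosphate buffer (pH 7.2), using serial twofold dilutions. Starting assay concentrations were fluconazole 200 μg/ml, cerulenin 50 μg/ml and brefeldin A 200 μg/ml.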

Candida albicans [4] = assay: Antimicrobial activity against Candida albicans harboring P683S mutation in MRR1F5 gene by microdilution method
Candida dubliniensis [5] = assay: Antimicrobial activity against Candida dubliniensis harboring MRR1 CM1 mutant gene by microdilution method; type: functional; summary of the method: as §2
Candida albicans [6] = assay: Antimicrobial activity against Candida albicans harboring MRR1 gene by microdilution method; type: functional; summary of the method: as §2
Candida albicans [7] = assay: Antimicrobial activity against mrr1-deficient Candida albicans by microdilution method; type: functional; summary of the method: as §1
Candida dubliniensis [8] = assay: Antimicrobial activity against Candida dubliniensis harboring MRR1 CM2 mutant gene by microdilution method; type: functional; summary of the method: as §2
Candida albicans [9] = assay: Antimicrobial activity against Candida albicans harboring MRR1 CD51-2A mutant gene by microdilution method
Candida albicans [10] = assay: Antimicrobial activity against Candida albicans harboring MRR1 CD51-2B mutant gene by microdilution method
Candida dubliniensis [11] = assay: Antimicrobial activity against Candida dubliniensis harboring MRR1 CD57 mutant gene by microdilution method; type: functional; summary of the method: as §2

SMILES	MIC (Candida albicans [1])	MIC (Candida albicans [2])	MIC (Candida dubliniensis [3])	MIC (Candida albicans [4])	MIC (Candida dubliniensis [5])	MIC (Candida albicans [6])	MIC (Candida albicans [7])	MIC (Candida dubliniensis [8])	MIC (Candida albicans [9])	MIC (Candida albicans [10])	MIC (Candida dubliniensis [11])
C[C@H]1CCC/C=C/[C@@H]2C[C@H](O)C[C@H]2[C@H](O)/C=C/C(=O)O1 [BREFELDIN A]	1.56 µg/mL (≈ 5.56 µM)	12.5 µg/mL (≈ 44.6 µM)	12.5 µg/mL (≈ 44.6 µM)	25 µg/mL (≈ 89.2 µM)	1.56 µg/mL (≈ 5.56 µM)	1.56 µg/mL (≈ 5.56 µM)	1.56 µg/mL (≈ 5.56 µM)	12.5 µg/mL (≈ 44.6 µM)	12.5 µg/mL (≈ 44.6 µM)	3.13 µg/mL (≈ 11.2 µM)	1.56 µg/mL (≈ 5.56 µM)
C/C=C/C/C=C/CCC(=O)[C@H]1O[C@H]1C(N)=O [CERULENIN]	0.2 µg/mL (≈ 0.896 µM)	3.13 µg/mL (≈ 14 µM)	3.13 µg/mL (≈ 14 µM)	6.25 µg/mL (≈ 28 µM)	0.2 µg/mL (≈ 0.896 µM)	0.2 µg/mL (≈ 0.896 µM)	0.2 µg/mL (≈ 0.896 µM)	3.13 µg/mL (≈ 14 µM)	3.13 µg/mL (≈ 14 µM)	0.78 µg/mL (≈ 3.49 µM)	0.2 µg/mL (≈ 0.896 µM)
OC(Cn1cncn1)(Cn1cncn1)c1ccc(F)cc1F [FLUCONAZOLE]	0.1 µg/mL (≈ 0.327 µM)	0.78 µg/mL (≈ 2.55 µM)	0.78 µg/mL (≈ 2.55 µM)	3.13 µg/mL (≈ 10.2 µM)	0.1 µg/mL (≈ 0.327 µM)	0.1 µg/mL (≈ 0.327 µM)	0.1 µg/mL (≈ 0.327 µM)	0.78 µg/mL (≈ 2.55 µM)	0.78 µg/mL (≈ 2.55 µM)	0.39 µg/mL (≈ 1.27 µM)	0.1 µg/mL (≈ 0.327 µM)
